The record followed here is ChEMBL document CHEMBL1147128, “Development of molecular probes for second-site screening and design of protein tyrosine phosphatase inhibitors” (J Med Chem, 2007).

Each structure is given as a SMILES string. Bounds are passed on as bounds.

The target in test [1] is Dual specificity protein phosphatase 3 (Homo sapiens, UniProt P51452). In words: Inhibition of VHR. In outline: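 VHR was assayed with pNPP at its Km of 1.5 mM, at 30°C in 0.15 M Bis-Tris pH 6.0 (150 mM ionic strength, NaCl), 1.0 mM DTT, 5% DMSO final. Eight compound concentrations from 0.0128 to 1000 μM were preincubated 10 min at RT, then reacted 20 min. NaOH quench, read at 405 nm with the enzyme-free blank corrected. IC50 from Vi/V0 = IC50/(IC50+[I]).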
Chain of Dual specificity protein phosphatase 3 (P51452 whole entry): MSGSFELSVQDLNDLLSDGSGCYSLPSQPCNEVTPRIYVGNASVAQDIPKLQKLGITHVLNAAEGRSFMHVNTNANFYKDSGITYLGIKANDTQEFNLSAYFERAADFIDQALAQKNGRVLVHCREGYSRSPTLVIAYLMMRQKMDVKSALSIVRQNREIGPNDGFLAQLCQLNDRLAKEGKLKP

The target in test [2] is T1, Tyrosine-protein phosphatase non-receptor type 1 (Homo sapiens, UniProt P18031).
T1 sequence (P18031 whole entry): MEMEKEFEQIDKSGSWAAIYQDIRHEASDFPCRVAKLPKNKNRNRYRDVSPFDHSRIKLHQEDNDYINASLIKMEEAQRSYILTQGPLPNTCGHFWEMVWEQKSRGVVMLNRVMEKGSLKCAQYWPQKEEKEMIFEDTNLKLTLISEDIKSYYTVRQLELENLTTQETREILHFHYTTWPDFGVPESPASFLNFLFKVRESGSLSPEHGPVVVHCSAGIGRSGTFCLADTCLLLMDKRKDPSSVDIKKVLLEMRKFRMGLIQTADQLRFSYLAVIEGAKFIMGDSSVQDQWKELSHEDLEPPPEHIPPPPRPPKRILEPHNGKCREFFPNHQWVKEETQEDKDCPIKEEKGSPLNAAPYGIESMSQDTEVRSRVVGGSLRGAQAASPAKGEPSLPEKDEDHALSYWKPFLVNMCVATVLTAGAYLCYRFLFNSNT
Description: Inhibition of PTP1B. The method, boiled down: (§1)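 Hydrolysis of pNPP at its Km (1 mM) was measured at 30°C in 0.15 M Bis-Tris pH 6.0, ionic strength 150 mM with NaCl, 1.0 mM DTT, 5% DMSO final. Enzyme and compound (0.0128–1000 μM, 5-fold steps) were preincubated 10 min at room temperature, then reacted 20 min. The reaction was quenched with 1 M NaOH and read at 405 nm, with the no-enzyme background subtracted. IC50 came from the fit Vi/V0 = IC50/(IC50+[I]).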

A short description of test [3]: Inhibition of Yersinia pestis YopH expressed in Escherichia coli. The method, boiled down: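 GST-YopH was purified on glutathione-Sepharose and dialysed into 30 mM Tris, 150 mM NaCl, then with 1 mM DTT. Assayed with pNPP at Km (1 mM), 30°C, 0.15 M Bis-Tris pH 6.0, 1.0 mM DTT, 5% DMSO final. Compound (0.0128–1000 μM) was preincubated 10 min at RT, then reacted 20 min. NaOH quench, A405 with the no-enzyme blank subtracted, IC50 by the hyperbolic fit.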

In test [4] the target is T2, Receptor-type tyrosine-protein phosphatase C (Homo sapiens, UniProt P08575).
T2 sequence (P08575 whole entry): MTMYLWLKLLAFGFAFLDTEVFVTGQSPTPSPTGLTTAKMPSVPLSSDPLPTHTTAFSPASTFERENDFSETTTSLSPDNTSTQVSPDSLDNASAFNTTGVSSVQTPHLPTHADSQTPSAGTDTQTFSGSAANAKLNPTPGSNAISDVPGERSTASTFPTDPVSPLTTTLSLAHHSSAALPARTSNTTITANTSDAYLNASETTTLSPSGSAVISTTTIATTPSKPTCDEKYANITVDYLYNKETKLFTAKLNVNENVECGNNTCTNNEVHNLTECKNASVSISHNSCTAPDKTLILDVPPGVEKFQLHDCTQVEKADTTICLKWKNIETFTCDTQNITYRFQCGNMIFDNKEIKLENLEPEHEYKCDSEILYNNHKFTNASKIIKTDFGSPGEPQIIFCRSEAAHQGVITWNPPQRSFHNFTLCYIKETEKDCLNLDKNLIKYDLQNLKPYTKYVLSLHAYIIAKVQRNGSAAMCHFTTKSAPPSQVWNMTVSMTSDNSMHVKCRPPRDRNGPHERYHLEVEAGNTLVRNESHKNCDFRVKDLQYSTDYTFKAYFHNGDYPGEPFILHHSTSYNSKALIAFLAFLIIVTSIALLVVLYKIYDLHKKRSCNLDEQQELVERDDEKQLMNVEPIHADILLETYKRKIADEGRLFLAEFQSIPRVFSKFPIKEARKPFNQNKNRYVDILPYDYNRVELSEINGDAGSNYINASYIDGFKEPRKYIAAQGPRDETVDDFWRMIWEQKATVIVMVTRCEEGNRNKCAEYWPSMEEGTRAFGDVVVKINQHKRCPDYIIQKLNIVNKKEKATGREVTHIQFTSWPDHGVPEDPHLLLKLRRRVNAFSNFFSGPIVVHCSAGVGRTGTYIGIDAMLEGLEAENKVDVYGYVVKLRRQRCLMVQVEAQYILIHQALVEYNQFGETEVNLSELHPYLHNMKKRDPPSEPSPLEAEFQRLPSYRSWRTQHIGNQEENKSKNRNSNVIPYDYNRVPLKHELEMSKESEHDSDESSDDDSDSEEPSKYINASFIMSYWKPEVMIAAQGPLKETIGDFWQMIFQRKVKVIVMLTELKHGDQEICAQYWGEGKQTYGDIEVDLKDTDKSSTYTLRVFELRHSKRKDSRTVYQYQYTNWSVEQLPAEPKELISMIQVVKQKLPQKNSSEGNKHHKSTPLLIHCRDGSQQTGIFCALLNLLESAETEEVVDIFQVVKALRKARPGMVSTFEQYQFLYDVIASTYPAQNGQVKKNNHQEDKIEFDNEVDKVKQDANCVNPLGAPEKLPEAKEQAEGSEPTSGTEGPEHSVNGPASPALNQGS
Description: Inhibition of CD45. In outline: as §1

The target in test [5] is T3, Tyrosine-protein phosphatase non-receptor type 2 (Homo sapiens, UniProt P17706).
T3 sequence (P17706 whole entry): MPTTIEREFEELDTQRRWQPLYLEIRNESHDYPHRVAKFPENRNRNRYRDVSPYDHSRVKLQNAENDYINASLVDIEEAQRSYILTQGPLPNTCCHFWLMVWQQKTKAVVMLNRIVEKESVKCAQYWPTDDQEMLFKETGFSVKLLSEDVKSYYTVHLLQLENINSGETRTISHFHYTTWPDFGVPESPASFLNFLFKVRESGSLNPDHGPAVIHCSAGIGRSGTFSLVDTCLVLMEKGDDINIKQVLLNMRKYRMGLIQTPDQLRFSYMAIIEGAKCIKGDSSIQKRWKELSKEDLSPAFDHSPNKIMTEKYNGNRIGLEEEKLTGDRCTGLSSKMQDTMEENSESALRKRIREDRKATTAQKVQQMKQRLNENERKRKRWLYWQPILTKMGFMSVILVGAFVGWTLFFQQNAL
Description: Inhibition of TCPTP. In outline:
as §1

The target of test [6] is T4, Tyrosine-protein phosphatase non-receptor type 7 (Homo sapiens, UniProt P35236).
T4 sequence (P35236 whole entry): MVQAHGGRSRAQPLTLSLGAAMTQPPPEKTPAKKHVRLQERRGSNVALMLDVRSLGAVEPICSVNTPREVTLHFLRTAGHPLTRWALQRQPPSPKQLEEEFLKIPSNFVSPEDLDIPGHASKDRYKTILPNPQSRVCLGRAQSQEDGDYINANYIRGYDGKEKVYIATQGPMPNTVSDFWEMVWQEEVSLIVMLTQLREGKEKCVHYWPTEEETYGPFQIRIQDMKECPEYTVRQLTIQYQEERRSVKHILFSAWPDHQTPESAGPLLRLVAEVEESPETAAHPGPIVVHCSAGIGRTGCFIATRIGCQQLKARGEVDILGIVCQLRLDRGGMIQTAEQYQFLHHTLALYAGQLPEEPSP
Description: Inhibition of HePTP. The method, boiled down:
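pNPP was held at its Km of 2.5 mM for HePTP. Assay at 30°C in 0.15 M Bis-Tris pH 6.0 (ionic strength 150 mM, NaCl), 1.0 mM DTT, 5% DMSO final. Compound (0.0128–1000 μM) and enzyme were preincubated 10 min at RT, then reacted 20 min with substrate. NaOH quench, A405 minus the no-enzyme blank. IC50 fit to Vi/V0 = IC50/(IC50+[I]).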

For `CC1(C)CC(NC(=O)/C=C/c2ccc(-c3ccc(O)c(C(=O)O)c3)o2)CC(C)(C)N1[O]`, the IC50 is 12 µM in test [1]; 24 µM in test [2]; 3 µM in test [3]; 14 µM in test [4]; 14 µM in test [5]; 7.5 µM in test [6].

With `COC(=O)c1cc(-c2ccc(CNC3CC(C)(C)N([O])C(C)(C)C3)o2)ccc1O`, the IC50 in test [1] is 850 µM; in test [2], more than 1000 µM; in test [3], more than 1000 µM; in test [4] it was more than 1000 µM; in test [5], more than 1000 µM; in test [6], more than 1000 µM.

For `COC(=O)c1cc(NC(=O)CCCC(=O)NC2CC(C)(C)N([O])C(C)(C)C2)ccc1O`, the IC50 in test [1], in test [2], in test [3], in test [4], in test [5] and in test [6] was more than 1000 µM throughout.

On to `CC1(C)CC(NC(=O)/C=C/c2ccc(-c3cccc([N+](=O)[O-])c3)o2)CC(C)(C)N1[O]`, for which the IC50 is 200 µM in test [1]; 1000 µM in test [2]; 46 µM in test [3]; more than 1000 µM in test [4]; 260 µM in test [5]; 211 µM in test [6].

For `CC1(C)CC(NC(=O)/C=C/c2ccc(-c3ccc([N+](=O)[O-])cc3)o2)CC(C)(C)N1[O]`, the IC50 in test [1] was 1000 µM; in test [2], more than 1000 µM; in test [3], 47 µM; in test [4] it was more than 1000 µM; in test [5], more than 1000 µM; in test [6] it was more than 1000 µM.

For the compound `CC1(C)CC(NCc2ccc(-c3ccc(O)c(C(=O)O)c3)o2)CC(C)(C)N1[O]`, the IC50 is 241 µM in test [1]; more than 1000 µM in test [2]; 50 µM in test [3]; more than 1000 µM in test [4]; 685 µM in test [5]; more than 1000 µM in test [6].

`CC1(C)CC(NC(=O)CCCC(=O)Nc2ccc(O)c(C(=O)O)c2)CC(C)(C)N1[O]`: the IC50 was 1000 µM in test [1]; more than 1000 µM in test [2]; 336 µM in test [3]; more than 1000 µM in test [4]; more than 1000 µM in test [5]; more than 1000 µM in test [6].
